Calls of active or inactive are those of the source. No cut-off for these calls is given here.
Assays:
Assay type in all cases: functional, cell-based
T-cell [1] = assay: Induction of IFN-gamma production in C57BL/6 mouse natural killer T cells after 48 hrs by cytometric bead array
In short: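 Spleen cells (about 4 × 10⁵) from female C57BL/6 mice aged 6–8 weeks, in RPMI 1640 with 10% heat-inactivated FCS, glutamine, antibiotics and Hepes, at 37 °C in 5% CO₂. Cells were stimulated with glycolipid at 2, 20 or 200 ng/mL for 48 h. Supernatant IFN-γ was measured by cytometric bead array on FACS against a kit standard curve. Mean of three wells.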

T-cell [2] = assay: Induction of IL13 production in C57BL/6 mouse natural killer T cells after 48 hrs by cytometric bead array
In short: (§1)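 Spleen cells (approx. 4 × 10⁵) from female C57BL/6 mice aged 6–8 weeks were cultured 48 h at 37 °C in humidified 5% CO₂. Medium was RPMI 1640 with 10% heat-inactivated FCS, 2 mM L-glutamine, penicillin/streptomycin and 10 mM Hepes, plus glycolipid at 2, 20 or 200 ng/mL. Supernatant IFN-γ, IL-4 and IL-13 were read by cytometric bead array with PE detection, interpolated from standard curves. Values are means of three wells.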

T-cell [3] = assay: Induction of IL4 production in C57BL/6 mouse natural killer T cells after 48 hrs by cytometric bead array; in short: as §1
T-cell [4] = assay: Induction of IFN-gamma production in C57BL/6 mouse natural killer T cells upto 200 ng/ml after 48 hrs by cytometric bead array relative to KRN7000; in short: as §1
T-cell [5] = assay: Induction of IL4 production in C57BL/6 mouse natural killer T cells at 2 ng/ml after 48 hrs by cytometric bead array; in short: as §1
T-cell [6] = assay: Induction of IL13 production in C57BL/6 mouse natural killer T cells at 2 ng/ml after 48 hrs by cytometric bead array; in short: as §1

Compound	Activity (T-cell [1])	Activity (T-cell [2])	Activity (T-cell [3])	Activity (T-cell [4])	Activity (T-cell [5])	Activity (T-cell [6])
CCCCCCCCCCCCCCCCCC(=O)N[C@@H](CO[C@H]1O[C@H](CO)[C@H](O)[C@H](O)[C@H]1O)[C@H](O)[C@H](O)CCCCCCCCCCCCCC	Active	–	–	–	–	–
CCCCCCCCCCCCCC[C@@H](O)[C@@H](O)[C@H](CO[C@H]1O[C@H](CO)[C@H](O)[C@H](O)[C@H]1O)NC(=O)c1ccc(C)cc1	inactive	–	–	–	–	–
CCCCCCCCCCCCCCCCCCCCCCCCCC(=O)N[C@@H](CO[C@H]1O[C@H](CO)[C@H](O)[C@H](O)[C@H]1O)[C@H](O)[C@H](O)CCCCCCCCCCCCCC	–	Active	Active	–	–	–
CCCCCCCCCCCCCC[C@@H](O)[C@@H](O)[C@H](CO[C@H]1O[C@H](CO)[C@H](O)[C@H](O)[C@H]1O)NS(=O)(=O)c1ccc(OC)cc1	–	Active	Active	inactive	–	–
CCCCCCCCCCCCCC[C@@H](O)[C@@H](O)[C@H](CO[C@H]1O[C@H](CO)[C@H](O)[C@H](O)[C@H]1O)NS(=O)(=O)c1ccc(-c2ccccc2)cc1	–	Active	Active	inactive	–	–
CCCCCCCCCCCCCC[C@@H](O)[C@@H](O)[C@H](CO[C@H]1O[C@H](CO)[C@H](O)[C@H](O)[C@H]1O)NS(=O)(=O)c1cccc2ccccc12	–	Active	Active	inactive	–	–
CCCCCCCCCCCCCCCCS(=O)(=O)N[C@@H](CO[C@H]1O[C@H](CO)[C@H](O)[C@H](O)[C@H]1O)[C@H](O)[C@H](O)CCCCCCCCCCCCCC	–	–	–	inactive	–	–
CCCCCCCCCCCCCC[C@@H](O)[C@@H](O)[C@H](CC[C@H]1O[C@H](CO)[C@H](O)[C@H](O)[C@H]1O)NS(=O)(=O)c1ccc(C)cc1	inactive	inactive	inactive	–	–	–
CCCCCCCCCCCCCC[C@@H](O)[C@@H](O)[C@H](CO[C@H]1O[C@H](CO)[C@H](O)[C@H](O)[C@H]1O)NS(=O)(=O)c1ccccc1C	–	Active	Active	inactive	–	–
CCCCCCCCCCCCCC[C@@H](O)[C@@H](O)[C@H](CO[C@H]1O[C@H](CO)[C@H](O)[C@H](O)[C@H]1O)NS(=O)(=O)c1ccc(NC(C)=O)cc1	–	Active	Active	inactive	Active	Active
CCCCCCCCCCCCCC[C@@H](O)[C@@H](O)[C@H](CO[C@H]1O[C@H](CO)[C@H](O)[C@H](O)[C@H]1O)NS(=O)(=O)c1ccc(C)cc1	–	Active	Active	inactive	–	–
CCCCCCCCCCCCCC[C@@H](O)[C@@H](O)[C@H](CO[C@H]1O[C@H](CO)[C@H](O)[C@H](O)[C@H]1O)NS(=O)(=O)c1cccc(C)c1	–	Active	Active	inactive	–	–
CCCCCCCCCCCCCCCCCCCCCCCC(=O)N[C@@H](CO[C@H]1O[C@H](CO)[C@H](O)[C@H](O)[C@H]1O)[C@H](O)[C@H](O)CCCCC	–	Active	Active	–	–	–
